Assay results published in ChEMBL document CHEMBL1127442, “Triazolinone biphenylsulfonamide derivatives as orally active angiotensin II antagonists with potent AT1 receptor affinity and enhanced AT2 affinity” (J Med Chem, 1994).

Key:
[1] = target: T1, Type-2 angiotensin II receptor (Rattus norvegicus, UniProt P35351); assay: In vitro inhibitory activity against angiotensin II rat midbrain AT2 receptor using radioligand [125I]-Sar Ile-AII
T1 sequence (P35351 whole entry): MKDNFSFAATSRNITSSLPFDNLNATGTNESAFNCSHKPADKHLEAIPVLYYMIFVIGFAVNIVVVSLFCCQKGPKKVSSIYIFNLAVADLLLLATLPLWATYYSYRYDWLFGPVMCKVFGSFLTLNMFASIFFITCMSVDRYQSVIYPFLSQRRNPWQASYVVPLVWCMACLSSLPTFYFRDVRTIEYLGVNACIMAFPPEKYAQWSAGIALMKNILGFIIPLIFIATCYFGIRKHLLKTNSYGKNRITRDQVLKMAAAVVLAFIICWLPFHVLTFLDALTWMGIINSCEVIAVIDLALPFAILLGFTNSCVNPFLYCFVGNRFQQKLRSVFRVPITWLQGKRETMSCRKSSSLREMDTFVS
Procedure, shortened: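 Dithiothreitol ([…]) was added to the assay mixture to abolish residual AT1 binding. Tubes were run in duplicate, and IC50 came from nonlinear regression of displacement curves.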

[2] = target: T2, Type-1 angiotensin II receptor (Oryctolagus cuniculus, UniProt P34976); assay: In vitro inhibitory activity against angiotensin II rabbit aorta AT1 receptor using radioligand [125I]-Sar Ile-AII; type: tissue-based
T2 sequence (P34976 whole entry): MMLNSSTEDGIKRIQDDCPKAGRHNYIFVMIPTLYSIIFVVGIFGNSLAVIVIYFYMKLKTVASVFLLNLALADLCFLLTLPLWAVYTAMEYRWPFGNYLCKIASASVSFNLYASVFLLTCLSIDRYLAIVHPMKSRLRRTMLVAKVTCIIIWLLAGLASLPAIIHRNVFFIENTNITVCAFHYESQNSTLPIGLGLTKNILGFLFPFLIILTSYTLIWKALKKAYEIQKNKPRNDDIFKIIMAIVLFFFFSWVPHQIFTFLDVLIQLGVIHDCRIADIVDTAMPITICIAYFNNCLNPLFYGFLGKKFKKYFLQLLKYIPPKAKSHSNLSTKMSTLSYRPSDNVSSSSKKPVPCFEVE

Row | Structure (SMILES) | IC50 [1] [nM] | IC50 [2] [nM]
1 | CCCCc1nn(-c2ccccc2C(F)(F)F)c(=O)n1Cc1ccc(-c2ccccc2S(=O)(=O)NC(=O)c2ccccc2-c2ccccc2)cc1 | 330 | 0.6
2 | CCCCc1nn(-c2ccccc2C(F)(F)F)c(=O)n1Cc1ccc(-c2ccccc2S(=O)(=O)NC(=O)C2SCCS2)cc1 | 35 | 0.35
3 | CCCCc1nn(-c2ccccc2C(F)(F)F)c(=O)n1Cc1ccc(-c2ccccc2S(=O)(=O)NC(=O)C2(C)SCCS2)cc1 | 80 | 0.22
4 | CCCCc1nn(-c2ccccc2C(F)(F)F)c(=O)n1Cc1ccc(-c2ccccc2S(=O)(=O)NC(=O)C2(C)CC2)cc1 | 76 | 0.8
5 | CCCCc1nn(-c2ccccc2C(F)(F)F)c(=O)n1Cc1ccc(-c2ccccc2S(=O)(=O)NC(=O)c2ccccc2Cc2ccccc2)cc1 | 190 | 0.82
6 | CCCCc1nn(-c2ccccc2C(F)(F)F)c(=O)n1Cc1ccc(-c2ccccc2S(=O)(=O)NC(=O)COCC)cc1 | 380 | 0.75
7 | CCCCc1nn(-c2ccccc2C(F)(F)F)c(=O)n1Cc1ccc(-c2ccccc2S(=O)(=O)NC#N)cc1 | > 1000 | 4.7
8 | CCCCc1nn(-c2ccccc2C(F)(F)F)c(=O)n1Cc1ccc(-c2ccccc2S(=O)(=O)NC(=O)C2CCCC2)cc1 | 82 | 0.32
9 | CCCCc1nn(-c2ccccc2C(F)(F)F)c(=O)n1Cc1ccc(-c2ccccc2S(=O)(=O)NC(=O)c2ccsc2)cc1 | 300 | 5
10 | CCCc1nn(-c2ccccc2C(F)(F)F)c(=O)n1Cc1ccc(-c2ccccc2S(=O)(=O)NC(=O)C2CC2)cc1 | 410 | 18
11 | CCCCc1nn(-c2ccccc2C(F)(F)F)c(=O)n1Cc1ccc(-c2ccccc2S(=O)(=O)NC(=O)CCCC(=O)O)cc1 | 1500 | 5.5
12 | CCCCc1nn(-c2ccccc2C(F)(F)F)c(=O)n1Cc1ccc(-c2ccccc2S(=O)(=O)Nc2nc3ccccc3o2)cc1 | 700 | 5.2
13 | CCCCc1nn(-c2ccccc2C(F)(F)F)c(=O)n1Cc1ccc(-c2ccccc2S(=O)(=O)NC(=O)CCOC)cc1 | 270 | 2
14 | CCCCc1nn(-c2ccccc2C(F)(F)F)c(=O)n1Cc1ccc(-c2ccccc2S(=O)(=O)NC(=O)c2cccc(Cl)c2Cl)cc1 | 780 | 0.72
15 | CCCCc1nn(-c2ccccc2C(F)(F)F)c(=O)n1Cc1ccc(-c2ccccc2S(=O)(=O)NC(=O)c2cc(OC)c(OC)c(OC)c2)cc1 | 6500 | 21
16 | CCCCc1nn(-c2ccccc2C(F)(F)F)c(=O)n1Cc1ccc(-c2ccccc2S(=O)(=O)NC(=O)C2CCOC2)cc1 (stereo not drawn) | 280 | 2.8
17 | CCCCc1nn(-c2ccccc2C(F)(F)F)c(=O)n1Cc1ccc(-c2ccccc2S(=O)(=O)NC(=O)c2ccc(C(F)(F)F)cc2)cc1 | 1400 | 3.8
18 | CCCCc1nn(-c2ccccc2C(F)(F)F)c(=O)n1Cc1ccc(-c2ccccc2S(=O)(=O)NC(=O)c2ccc(OC)cc2)cc1 | 500 | 0.74
19 | CCCCc1nn(C(C)C)c(=O)n1Cc1ccc(-c2ccccc2S(=O)(=O)NC(=O)c2ccccc2)cc1 | 4600 | 7
20 | CCCCc1nn(-c2ccccc2C(F)(F)F)c(=O)n1Cc1ccc(-c2ccccc2S(=O)(=O)NC(=O)c2cc(Cl)ccc2Cl)cc1 | 26 | 0.48
21 | CCCCc1nn(-c2ccccc2C(F)(F)F)c(=O)n1Cc1ccc(-c2ccccc2S(=O)(=O)NC(=O)c2ccc(C)o2)cc1 | 150 | 0.4
22 | CCCCc1nn(-c2ccccc2C(F)(F)F)c(=O)n1Cc1ccc(-c2ccccc2S(=O)(=O)NC(=O)NC(C)(C)C)cc1 | 130 | 2.6
23 | CCCCc1nn(-c2ccccc2C(F)(F)F)c(=O)n1Cc1ccc(-c2ccccc2S(=O)(=O)NC(=O)C2(C)CC2(Cl)Cl)cc1 (stereo not drawn) | 120 | 0.37
24 | CCCCc1nc(Cl)c(C(=O)O)n1Cc1ccc(-c2ccccc2-c2nn[nH]n2)cc1 [CARBOXYLIC ACID METABOLITE] | > 50000 | 
25 | CCCCc1nn(-c2ccccc2C(F)(F)F)c(=O)n1Cc1ccc(-c2ccccc2S(=O)(=O)NC(=O)C2CC2)cc1 | 110 | 1.5
26 | CCCCc1nn(-c2ccccc2C(F)(F)F)c(=O)n1Cc1ccc(-c2ccccc2S(=O)(=O)NC(=O)c2ccccc2F)cc1 | 53 | 0.13
27 | CCCCc1nn(-c2ccccc2C(F)(F)F)c(=O)n1Cc1ccc(-c2ccccc2S(=O)(=O)NC(=O)C2CCCO2)cc1 (stereo not drawn) | 180 | 4.3

Row | Structure (SMILES) | IC50 [1] [nM] | IC50 [2] [nM]
28 | CCCCc1nn(-c2ccccc2C(F)(F)F)c(=O)n1Cc1ccc(-c2ccccc2S(=O)(=O)NC(=O)c2cccc(Cl)c2)cc1 | 150 | 2.4
29 | CCCCc1nn(-c2ccccc2C(F)(F)F)c(=O)n1Cc1ccc(-c2ccccc2S(=O)(=O)NC(=O)c2cc(C)oc2C)cc1 | 310 | 1
30 | CCCCc1nn(-c2ccccc2C(F)(F)F)c(=O)n1Cc1ccc(-c2ccccc2NS(=O)(=O)C(F)(F)F)cc1 | 5500 | 1.8
31 | CCCCc1nn(-c2ccccc2C(F)(F)F)c(=O)n1Cc1ccc(-c2ccccc2S(=O)(=O)NC(=O)C2CCCCCC2)cc1 | 270 | 0.3
32 | CCCCc1nn(-c2ccccc2C(F)(F)F)c(=O)n1Cc1ccc(-c2ccccc2S(=O)(=O)NC(=O)c2cccn2C)cc1 | 500 | 1.6
33 | CCCCc1nn(-c2ccccc2Cl)c(=O)n1Cc1ccc(-c2ccccc2S(=O)(=O)NC(=O)c2ccccc2)cc1 | 590 | 1.4
34 | CCCCc1nn(-c2ccccc2Cl)c(=O)n1Cc1ccc(-c2ccccc2S(N)(=O)=O)cc1 | 24000 | 820
35 | CCCCc1nn(-c2ccccc2C(F)(F)F)c(=O)n1Cc1ccc(-c2ccccc2S(=O)(=O)NC(=O)c2occ(Cl)c2Cl)cc1 | 25 | 0.19
36 | CCCCc1nn(-c2ccccc2C(F)(F)F)c(=O)n1Cc1ccc(-c2ccccc2S(=O)(=O)NC(=O)c2cccnc2Cl)cc1 | 520 | 1
37 | CCCCc1nn(-c2ccccc2C(F)(F)F)c(=O)n1Cc1ccc(-c2ccccc2S(=O)(=O)NC(=O)c2ccoc2C)cc1 | 110 | 3
38 | CCCCc1nn(-c2ccccc2C(F)(F)F)c(=O)n1Cc1ccc(-c2ccccc2-c2nnn[nH]2)cc1 | 23000 | 0.78
39 | CCCCc1nn(-c2ccccc2C(F)(F)F)c(=O)n1Cc1ccc(-c2ccccc2S(=O)(=O)NC(=O)c2ccc(C)s2)cc1 | 190 | 0.64
40 | CCCCc1nn(-c2ccccc2C(F)(F)F)c(=O)n1Cc1ccc(-c2ccccc2S(=O)(=O)NC(=O)NC(C)C)cc1 | 300 | 1.1
41 | CCCCc1nn(-c2ccccc2C(F)(F)F)c(=O)n1Cc1ccc(-c2ccccc2S(=O)(=O)NC(=O)c2cc3ccccc3o2)cc1.CCOCC |  | 0.17
42 | CCCCc1nn(-c2ccccc2C(F)(F)F)c(=O)n1Cc1ccc(-c2ccccc2S(=O)(=O)NS(=O)(=O)C(C)C)cc1 | 3600 | 0.16
43 | CCCCc1nn(-c2ccccc2Cl)c(=O)n1Cc1ccc(-c2ccccc2S(=O)(=O)NC(C)(C)C)cc1 | 11000 | 
44 | CCCCc1nn(-c2ccccc2C(F)(F)F)c(=O)n1Cc1ccc(-c2ccccc2S(=O)(=O)NC(=O)c2cc(Br)sc2Br)cc1 | 84 | 0.67
45 | CCCCc1nn(-c2ccccc2C(F)(F)F)c(=O)n1Cc1ccc(-c2ccccc2S(=O)(=O)NC(=O)C2CC3CCC2C3)cc1 (stereo not drawn) | 100 | 0.39
46 | CCCCc1nn(-c2ccccc2Cl)c(=O)n1Cc1ccc(-c2ccccc2S(=O)(=O)NC(=O)C(F)(F)F)cc1 | 450 | 
47 | CCCCc1nn(-c2c(Cl)cccc2Cl)c(=O)n1Cc1ccc(-c2ccccc2S(=O)(=O)NC(=O)c2ccccc2)cc1 | 500 | 2.6
48 | CCCCc1nn(-c2ccccc2C(F)(F)F)c(=O)n1Cc1ccc(-c2ccccc2S(=O)(=O)NS(=O)(=O)c2ccccc2)cc1 | 2400 | 0.2
49 | CCCCc1nn(-c2ccccc2C(F)(F)F)c(=O)n1Cc1ccc(-c2ccccc2S(=O)(=O)NC(=O)C2C(C)(C)C2(C)C)cc1 | 130 | 3.3
50 | CCCCCCCC(=O)NS(=O)(=O)c1ccccc1-c1ccc(Cn2c(CCCC)nn(-c3ccccc3C(F)(F)F)c2=O)cc1 | 450 | 2.9
51 | O=C(NS(=O)(=O)c1ccccc1-c1ccc(Cn2c(CCCC(F)(F)F)nn(-c3ccccc3C(F)(F)F)c2=O)cc1)c1ccccc1 | > 300 | 5.5
52 | CCCCc1nn(-c2ccccc2C(F)(F)F)c(=O)n1Cc1ccc(-c2ccccc2S(=O)(=O)NC(=O)c2oc(C)cc2C)cc1 | 55 | 0.22
53 | CCCCc1nn(-c2ccccc2C(F)(F)F)c(=O)n1Cc1ccc(-c2ccccc2S(=O)(=O)Nc2ccc([N+](=O)[O-])cc2)cc1 | 5200 | 78
54 | CCCCc1nn(-c2ccccc2Cl)c(=O)n1Cc1ccc(-c2ccccc2S(=O)(=O)NC(C)=O)cc1 | > 1000 | 
